Source: PubChem
NLRP3 yeast inh = blocks the NALP3 inflammasome reconstituted in yeast; Yeast reconstituted NLRP3/ASC/caspase-1, beta-gal luminescence, 24 h; inhibition, % at 10 µM; 0.39% of 330,000 active;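 active = inhibition of 50% or more; inactive = inhibition below 50%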;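 also: plate controls were induced DMSO wells for no effect and uninduced yeast grown without galactose for full effect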
PolyA inhibitor = inhibitors of polyadenylation in S. cerevisiae; AID 1875; activity score, % at 12 µM; 0.02% of 300,000 active; S. cerevisiae SKY197-pL101 polyadenylation reporter, beta-gal luminescence; efflux-impaired pdr1/pdr3 knockout yeast; score 100 = 6 SD above DMSO;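 active = lowest replicate activity score at least 50, where 100 means six control SD above control mean; inconclusive = lowest score under 50 but half or more replicates reach 50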;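 also: yeast exposed to compound for 9 h at 30 °C; higher score means more reporter readthrough which indicates perturbed polyadenylation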
NALP1 yeast inh = inhibitors of NALP1 inflammasome in yeast; S. cerevisiae NALP1/ASC/caspase-1 growth, X-gal OD620, 72 h; inhibition, % at 10 µM; 0.61% of 280,000 active; AID 2071; in the data active = inhibition mostly above about 24%, no sharp cut-off; inactive = mostly below about 32%
Arr AP2 block = blocks beta-arrestin peptide binding to AP2 adaptin; FITC-arrestin peptide / GST-AP2 beads, flow cytometry; AP2 beta2 appendage carries R879A mutation; inhibition, % at 10 µM; AID 504490; 0.31% of 340,000 active;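 active = inhibition above a set limit, near 3 SD of compounds lacking own fluorescence, cut at about 54% in these data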;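 also: plate controls were DMSO wells for no effect and 5 µM unlabelled arrestin peptide for full effect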
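System: GST-AP2 R879A glutathione beads | Also added: FITC-arrestin peptide, 50 nM | Times: 12 min plus 1 h, RT | Signal: Bead flow cytometry, FITC channel | Buffer or medium: PBS with 0.05% Tween 20 and 0.1% BSA | Read-out basis: Percent drop in bead-associated FITC signal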
DSG3 Ab inh = blocks pemphigus antibody binding to human desmoglein-3 | 0.48% of 310,000 active | P32926 | DSG3-coupled beads, scFv-anti-DSG3-GFP binding, flow cytometry; hits give low values | binding (percent of control), % at 10 µM;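 active = binding more than 3 SD below its plate's average and above zero; inconclusive = below that plate limit but binding exactly zero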;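 also: hits lower antibody fragment binding to DSG3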
Target sequence (P32926 whole entry, looked up, the tested form may be a part): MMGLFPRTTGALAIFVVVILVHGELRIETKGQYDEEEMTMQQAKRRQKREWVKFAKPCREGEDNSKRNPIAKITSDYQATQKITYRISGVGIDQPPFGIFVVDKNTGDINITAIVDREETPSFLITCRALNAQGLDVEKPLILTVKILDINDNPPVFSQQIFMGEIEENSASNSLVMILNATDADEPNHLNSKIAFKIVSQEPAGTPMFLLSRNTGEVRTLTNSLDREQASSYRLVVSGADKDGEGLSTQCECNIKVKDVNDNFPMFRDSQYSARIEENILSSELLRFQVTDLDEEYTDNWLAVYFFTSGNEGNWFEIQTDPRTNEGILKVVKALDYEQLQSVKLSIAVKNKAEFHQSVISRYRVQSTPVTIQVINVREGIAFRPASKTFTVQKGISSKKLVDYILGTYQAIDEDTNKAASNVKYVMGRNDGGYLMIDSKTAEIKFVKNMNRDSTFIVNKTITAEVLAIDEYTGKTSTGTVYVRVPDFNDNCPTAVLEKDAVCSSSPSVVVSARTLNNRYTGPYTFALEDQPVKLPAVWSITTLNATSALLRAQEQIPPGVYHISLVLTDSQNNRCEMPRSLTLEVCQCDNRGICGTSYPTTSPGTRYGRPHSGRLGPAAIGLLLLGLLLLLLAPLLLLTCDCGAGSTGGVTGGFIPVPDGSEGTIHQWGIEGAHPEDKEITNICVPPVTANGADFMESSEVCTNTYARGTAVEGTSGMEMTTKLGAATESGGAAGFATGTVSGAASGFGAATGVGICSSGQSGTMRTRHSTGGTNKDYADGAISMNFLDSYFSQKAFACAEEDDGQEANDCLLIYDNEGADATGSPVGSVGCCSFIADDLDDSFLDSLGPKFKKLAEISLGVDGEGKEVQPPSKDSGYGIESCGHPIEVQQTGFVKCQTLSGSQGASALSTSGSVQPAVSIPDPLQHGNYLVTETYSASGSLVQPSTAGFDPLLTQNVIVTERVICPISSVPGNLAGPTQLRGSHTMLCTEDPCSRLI
ALR inh = human ALR oxidase inhibition via reduced H2O2; inhibition, % (concentration not given with the values); purified ALR, DTT oxidation, H2O2 HRP-luminol luminescence; P55789; 3.8% of 290,000 active;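 active = mean replicate inhibition above about 79%, with every replicate also reaching it, limit read from the data; inconclusive = only one of the two criteria met; inactive = mean below limit and not every replicate reaching it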
* = called active by the depositor; ? = inconclusive; · = no result shown. This is a sample that favours compounds with a hit; in the whole collection about 4.6% have one here.

SMILES | NLRP3 yeast inh | PolyA inhibitor | NALP1 yeast inh | Arr AP2 block | DSG3 Ab inh | ALR inh
O=C(NCC(=O)N1CCN(C(c2ccccc2)c2ccccc2)CC1)c1ccccc1Br | · | · | · | · | 98 | ·
COc1ccc(OCCN2C(=O)c3cccc(N)c3C2=O)cc1 | 6 | -12 | 23 | 13 | · | -3
CCCOc1ccc(C(=O)CCCC(=O)c2ccc(OCCC)cc2)cc1 | 18 | 12 | -1 | -10 | 104 | 3
COC(=O)Cc1c(C)nc2nc(NCc3cccc([N+](=O)[O-])c3)[nH]n2c1=O | 14 | -7 | 1 | -3 | 101 | 89*
CC(C)C(=O)Nc1nnc(NC(=S)Nc2ccccc2)s1 | 24 | 7 | -14 | -11 | · | 82*
CC(C)c1ccc(NC(=O)CSc2nc3ncccc3[nH]2)cc1 | 11 | 13 | -4 | -6 | 108 | 55
CCN(CC)c1ccc(CNc2nc3ccccc3n2CCN2CCOCC2)cc1 | 10 | -24 | 15 | 13 | 102 | 98*
CC1(C)C(=O)C=C(N2CCCCC2)c2ccccc21 | · | · | · | · | 116 | ·
COCCn1c(SCC(=O)Nc2cc(C)on2)nc2c(c1=O)SCC2 | -5 | -13 | 18 | -9 | 109 | -4
CCOc1ccc(NC(=O)C(C)SC(N)=O)cc1 (configuration not stated) | -2 | 12 | 6 | 4 | 98 | 99*
O=S1(=O)c2ccc(Br)cc2N2CCC[C@@H]2CN1Cc1ccccc1 | · | · | · | 23 | 105 | ·
Cc1oc(-c2ccccc2F)nc1CS(=O)(=O)CC(=O)NCCCN1CCN(C)CC1 | -2 | 5 | 26 | 42 | · | -1
CC(C)(C)c1nc(SCC(=O)Nc2ccc3c(c2)OCCO3)c2ccccc2n1 | 28 | 5 | -6 | -4 | 111 | -62
O=S(=O)(NCc1ccco1)c1ccccc1Br | 12 | -13 | 1 | 2 | 107 | 3
COC(=O)c1cc(-c2c(C)nn(-c3ccccc3)c2C)n[nH]1 | 28 | 16 | 12 | 5 | 113 | 86*
COc1cc(OC)cc(C(=O)OCc2cc3ccccc3[nH]c2=O)c1 | 13 | 8 | 28 | -2 | 80* | 5
Cc1cccc(CSc2ccc(-c3ccco3)nn2)c1 | 24 | 5 | 29 | -7 | 112 | 98*
Cc1ccc(NC(=O)c2sc(N)nc2-c2ccccc2)cc1C | 5 | -5 | 17 | 3 | 83 | 0
COC(=O)CCN(C)CCC(=O)OC | 6 | 8 | -5 | 8 | 105 | 96*
CCOC(=O)c1sc(NC(=O)C2CC(=O)N(c3ccc(C)cc3)C2)nc1C (configuration not stated) | 10 | 19 | 4 | 35 | · | 35
O=C(Nc1ccc(F)c(Cl)c1)Nc1cnccn1 | 13 | 3 | -4 | 17 | 94 | 5
Oc1ccc(/C=N/Nc2nccnc2Cl)c(O)c1 | 12 | 13 | -20 | 5 | 94 | 59
Cc1nc(N/N=C/c2cccc(F)c2)cc(N2CCOCC2)n1 | 20 | 24 | 17 | 41 | 110 | 6
COc1ccc(-n2nc3c(c2NC(=O)COc2ccccc2OC)CS(=O)(=O)C3)cc1 | · | · | · | · | 103 | ·
CCOc1ccc(CSC(=N)N)cc1 | 3 | 1 | 1 | 2 | 102 | 98*
SMILES | NLRP3 yeast inh | PolyA inhibitor | NALP1 yeast inh | Arr AP2 block | DSG3 Ab inh | ALR inh
Cc1ccc2c(c1)c1c(n2C)C(C(N)=O)CCC1 (configuration not stated) | 22 | 7 | 30 | -1 | 107 | 3
O=C1OC(Cc2ccccc2)(c2ccccc2)c2ccccc21 (configuration not stated) | · | · | · | · | 102 | ·
O=C(NNc1ccc(-c2csnn2)cc1)c1cc(Cl)cc(Cl)c1 | 33 | -37 | · | 14 | 100 | 43
Cc1ccc(NC(=O)c2cc(C(=O)c3cc(Cl)ccc3O)cn(-c3ccc(C)cc3)c2=O)cc1 | 16 | 7 | 33 | -12 | 103 | ·
Cc1[nH]c2ccccc2c1C(=O)C(=O)Nc1ccc2c(c1)OCCO2 | 7 | 0 | -6 | -8 | 106 | 42
CN(C)C(CNC(=O)c1ccc(NS(=O)(=O)c2ccc(F)c(F)c2)cc1)c1ccccc1 (configuration not stated) | 9 | 1 | · | 5 | 96 | -2
CC(C)C[C@H](N)c1nnc(S(=O)(=O)Cc2ccc(F)cc2)o1 | -6 | -2 | -2 | -5 | · | 98*
COc1ccccc1NC(=O)CSc1nnc(-c2ccccn2)n1Cc1ccco1 | -3 | -14 | 25 | 2 | · | 97*
CCc1c(C)sc(NC(=O)c2cc(C)no2)c1C#N | 29 | -4 | -44 | 2 | 98 | 93*
Cc1ccc(NC(=O)COC(=O)C(NS(=O)(=O)c2ccc(Cl)cc2)C(C)O)c(Br)c1 (configuration not stated) | -30 | -5 | 23 | -7 | 53* | -7
CCc1nnc(NC(=O)CSc2sc3c(O)cc(=O)[nH]c3c2C#N)s1 | 24 | 13 | -1 | 6 | 94 | 98*
CN1C(=O)/C(=C2/C=Cc3ccccc3N2CCCS(=O)(=O)O)SC1=S | 42 | -16 | 18 | 5 | 97 | 84*
CCC(C)NC(=O)c1ccc(CSCc2ccc(Cl)cc2)o1 (configuration not stated) | -3 | -6 | 10 | 5 | 99 | 84*
NS(=O)(=O)c1ccc(N/N=C/c2ccc[nH]2)c([N+](=O)[O-])c1 | 17 | -6 | -2 | 11 | 87 | 97*
CC(=O)c1ccc(N2CCN(C(=O)c3ccc4c(c3)OCO4)CC2)cc1 | 10 | -7 | 11 | 27 | 102 | 3
CCN(CC)S(=O)(=O)c1ccc(C(=O)NC(=S)N2CCCCC2C)cc1 (configuration not stated) | · | · | · | · | 109 | ·
CNC(=S)NNc1nc(N2CCOCC2)nc(N2CCOCC2)n1 | 14 | 2 | 2 | 35 | 98 | 85*
COc1cc(/C=N/Nc2cc(C)nc(N)n2)ccc1O | 1 | 3 | -25 | -13 | 104 | 98*
COc1ccc(C(=O)NC(=S)NNC(=O)COc2ccccc2)cc1 | 40 | 8 | 15 | 5 | 99 | 98*
O=C1c2c(O)cc(O)cc2O[C@H](c2ccc(O)c(O)c2)[C@H]1O | 34 | -5 | · | 6 | 116 | 99*
CCC(Cc1ccccc1)NS(=O)(=O)c1c(C)nc2sccn2c1=O (configuration not stated) | 13 | -11 | -1 | -2 | 94 | -3
Cc1cccc(S(=O)(=O)Nc2nc3ccccc3nc2Nc2cccc(C(=O)O)c2)c1 | 10 | 0 | 4 | 22 | 90 | 98*
